In ChEMBL document CHEMBL3124823, “1,2,3-Triazole-containing derivatives of rupestonic acid: click-chemical synthesis and antiviral activities against influenza viruses” (Eur J Med Chem, 2014):
Values after ≈ are worked out from the molar mass of the structure shown.

How the values were obtained:
[1] = Selectivity index, ratio of TC50 for MDCK cells to IC50 for Influenza B virus jifang/13/97; assay type: toxicity, cell-based; conditions: dog, read-out: Selectivity Index
Outline: (§1)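 Selectivity index = TC50 (MDCK, 48 h visual cytotoxicity) / IC50 from the 40 h CPE-inhibition assay for the given strain.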

Influenza B virus [2] = assay: Antiviral activity against Influenza B virus jifang/13/97 infected in MDCK cells assessed as inhibition of virus-induced cytopathicity after 40 hrs; assay type: functional, organism-based; conditions: jifang/13/97, MDCK
Outline: (§2)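 CPE reduction in MDCK cells: cells grown 24 h at 37 °C, 5% CO2, then infected and held 2 h at 37 °C before the inoculum was removed. Threefold serial drug dilutions (8 levels from 20 mg/mL DMSO stocks) were added and incubated 40 h at 37 °C. CPE inhibition was scored against cell and virus controls to give IC50. Ribavirin and oseltamivir were the controls.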

Influenza A virus [3] = assay: Antiviral activity against Influenza A virus A/hanfang/359/95(H3N2) infected in MDCK cells assessed as inhibition of virus-induced cytopathicity after 40 hrs; assay type: functional, organism-based; outline: as §2
Influenza A virus [4] = assay: Antiviral activity against Influenza A virus (A/FM/1/1947(H1N1)) infected in MDCK cells assessed as inhibition of virus-induced cytopathicity after 40 hrs; assay type: functional, organism-based; conditions: A/Fort Monmouth/1/1947(H1N1); outline: as §2
[5] = Cytotoxicity against MDCK cells after 48 hrs; assay type: cell-based, Canis lupus familiaris; conditions: dog, read-out: TC50
Outline: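 MDCK cells seeded at 25000 per well and cultured 24 h at 37 °C, 5% CO2. Threefold dilutions were added to the monolayer and culture continued 48 h. Cytopathic changes were recorded by observation, and TC50 was calculated by the Reed & Muench method.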

[6] = Selectivity index, ratio of TC50 for MDCK cells to IC50 for Influenza A virus (A/Tianjinjinnan/15/2009/H1N1); assay type: toxicity, cell-based; conditions: dog, read-out: Selectivity Index; outline: as §1
[7] = Selectivity index, ratio of TC50 for MDCK cells to IC50 for Influenza A virus (A/FM/1/1947(H1N1)); assay type: toxicity, cell-based; conditions: dog, read-out: Selectivity Index; outline: as §1
Influenza B virus [8] = assay: Ratio of ribavirin IC50 to compound IC50 for Influenza B virus jifang/13/97 infected in MDCK cells; assay type: functional
Influenza B virus [9] = assay: Antiviral activity against Influenza B virus jifang/13/97 infected in MDCK cells assessed as inhibition of plaque formation after 3 to 4 days by crystal violet staining-based assay; assay type: functional, organism-based; conditions: jifang/13/97, MDCK
Outline: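 Plaque reduction: MDCK monolayers in 12-well plates were PBS-washed and infected with influenza B in trypsin-free maintenance medium for 2 h at 37 °C, 5% CO2. Inoculum was removed and the cells washed three times. A 1.5% agarose/MEM overlay with trypsin (2 μg/ml) and drug was added. After 3-4 days, crystal violet (0.5%) plaque counts against no-drug wells gave IC50 by Reed & Muench. Ribavirin was the control.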

[10] = Selectivity index, ratio of TC50 for MDCK cells to IC50 for Influenza A virus A/hanfang/359/95(H3N2); assay type: toxicity, cell-based; conditions: dog, read-out: Selectivity Index; outline: as §1

SMILES: C=C(C(=O)OCc1cn(Cc2cccc(Cl)c2)nn1)[C@@H]1CC[C@H](C)[C@@H]2CC(=O)C(C)=C2C1
- selectivity ratio [1]: 2.1
- IC50 (Influenza B virus [2]): 66.7 µg/mL (≈ 147 µM)
- IC50 (Influenza A virus [3]): > 66.7 µg/mL
- IC50 (Influenza A virus [4]): ≥ 66.7 µg/mL
- CC50 at 48 h [5]: 139 µg/mL (≈ 305 µM)

SMILES: C=C(C(=O)OCc1cn(Cc2ccc(Cl)cc2)nn1)[C@@H]1CC[C@H](C)[C@@H]2CC(=O)C(C)=C2C1
- selectivity ratio [1]: 5.2
- IC50 (Influenza B virus [2]): 12.8 µg/mL (≈ 28.3 µM)
- IC50 (Influenza A virus [3]): > 22.2 µg/mL
- IC50 (Influenza A virus [4]): > 22.2 µg/mL
- CC50 at 48 h [5]: 66.7 µg/mL (≈ 147 µM)

SMILES: C=C(C(=O)OCc1cn(Cc2cccc(C)c2)nn1)[C@@H]1CC[C@H](C)[C@@H]2CC(=O)C(C)=C2C1
- selectivity ratio [1]: ≥ 4
- IC50 (Influenza B virus [2]): ≥ 9.54 µg/mL
- IC50 (Influenza A virus [3]): > 22.2 µg/mL
- selectivity ratio [6]: 1.98
- selectivity ratio [7]: 3.76
- IC50 (Influenza A virus [4]): 12.3 µg/mL (≈ 28.4 µM)
- CC50 at 48 h [5]: 38.5 µg/mL (≈ 88.8 µM)

SMILES: C=C(C(=O)NCc1cn(Cc2ccc(Cl)cc2)nn1)[C@@H]1CC[C@H](C)[C@@H]2CC(=O)C(C)=C2C1
- Ratio IC50 (Influenza B virus [8]): >4
- selectivity ratio [1]: 8.55
- IC50 (Influenza B virus [2]): 2.09 µg/mL (≈ 4.61 µM)
- IC50 (Influenza A virus [3]): > 2.47 µg/mL
- IC50 (Influenza A virus [4]): > 2.47 µg/mL
- CC50 at 48 h [5]: 17.2 µg/mL (≈ 38.1 µM)

SMILES: C=C(C(=O)OCc1cn(Cc2ccc(Cl)c(Cl)c2)nn1)[C@@H]1CC[C@H](C)[C@@H]2CC(=O)C(C)=C2C1
- IC50 (Influenza B virus [2]): > 7.41 µg/mL
- IC50 (Influenza A virus [3]): > 7.41 µg/mL
- IC50 (Influenza A virus [4]): > 7.41 µg/mL
- CC50 at 48 h [5]: 22.2 µg/mL (≈ 45.5 µM)

SMILES: C=C(C(=O)NCc1cn(Cc2ccc(F)cc2)nn1)[C@@H]1CC[C@H](C)[C@@H]2CC(=O)C(C)=C2C1
- IC50 (Influenza B virus [9]): 0.73 µg/mL (≈ 1.67 µM)
- Ratio IC50 (Influenza B virus [8]): >4
- selectivity ratio [1]: 43.8
- IC50 (Influenza B virus [2]): 3.92 µg/mL (≈ 8.98 µM)
- IC50 (Influenza A virus [3]): > 66.7 µg/mL
- IC50 (Influenza A virus [4]): ≥ 66.7 µg/mL
- CC50 at 48 h [5]: 116 µg/mL (≈ 265 µM)

SMILES: C=C(C(=O)NCc1cn(Cc2ccc(C)cc2)nn1)[C@@H]1CC[C@H](C)[C@@H]2CC(=O)C(C)=C2C1
- selectivity ratio [1]: 8.25
- IC50 (Influenza B virus [2]): 11.8 µg/mL (≈ 27.2 µM)
- IC50 (Influenza A virus [3]): > 22.2 µg/mL
- selectivity ratio [7]: 5.91
- IC50 (Influenza A virus [4]): 17.5 µg/mL (≈ 40.5 µM)
- CC50 at 48 h [5]: 96.2 µg/mL (≈ 222 µM)

SMILES: C=C(C(=O)OCc1cn(Cc2cccc(OC)c2)nn1)[C@@H]1CC[C@H](C)[C@@H]2CC(=O)C(C)=C2C1
- IC50 (Influenza B virus [2]): > 22.2 µg/mL
- IC50 (Influenza A virus [3]): > 22.2 µg/mL
- IC50 (Influenza A virus [4]): > 22.2 µg/mL
- CC50 at 48 h [5]: 96.2 µg/mL (≈ 214 µM)

SMILES: C=C(C(=O)NCc1cn(Cc2ccccc2Cl)nn1)[C@@H]1CC[C@H](C)[C@@H]2CC(=O)C(C)=C2C1
- IC50 (Influenza B virus [9]): 0.21 µg/mL (≈ 0.464 µM)
- Ratio IC50 (Influenza B virus [8]): >4
- selectivity ratio [1]: 22.5
- IC50 (Influenza B virus [2]): 1.71 µg/mL (≈ 3.77 µM)
- IC50 (Influenza A virus [3]): > 7.41 µg/mL
- IC50 (Influenza A virus [4]): > 7.41 µg/mL
- CC50 at 48 h [5]: 38.5 µg/mL (≈ 85 µM)

SMILES: C=C(C(=O)NCc1cn(Cc2cccc(C)c2)nn1)[C@@H]1CC[C@H](C)[C@@H]2CC(=O)C(C)=C2C1
- selectivity ratio [1]: 5.7
- IC50 (Influenza B virus [2]): 11.8 µg/mL (≈ 27.2 µM)
- IC50 (Influenza A virus [3]): > 22.2 µg/mL
- IC50 (Influenza A virus [4]): > 22.2 µg/mL
- CC50 at 48 h [5]: 66.7 µg/mL (≈ 154 µM)

SMILES: C=C(C(=O)OCc1cn(Cc2cccc(F)c2)nn1)[C@@H]1CC[C@H](C)[C@@H]2CC(=O)C(C)=C2C1
- selectivity ratio [1]: ≥ 4.3
- IC50 (Influenza B virus [2]): ≥ 22.2 µg/mL
- IC50 (Influenza A virus [3]): > 22.2 µg/mL
- IC50 (Influenza A virus [4]): > 22.2 µg/mL
- CC50 at 48 h [5]: 96.2 µg/mL (≈ 220 µM)

SMILES: C=C(C(=O)NCc1cn(Cc2ccccc2)nn1)[C@@H]1CC[C@H](C)[C@@H]2CC(=O)C(C)=C2C1
- selectivity ratio [1]: 12.2
- IC50 (Influenza B virus [2]): 11.3 µg/mL (≈ 27 µM)
- IC50 (Influenza A virus [3]): > 22.2 µg/mL
- selectivity ratio [7]: 5.58
- IC50 (Influenza A virus [4]): 17.2 µg/mL (≈ 41.2 µM)
- CC50 at 48 h [5]: 96.2 µg/mL (≈ 230 µM)

SMILES: C=C(C(=O)OCc1cn(Cc2ccccc2F)nn1)[C@@H]1CC[C@H](C)[C@@H]2CC(=O)C(C)=C2C1
- IC50 (Influenza B virus [9]): 0.91 µg/mL (≈ 2.08 µM)
- Ratio IC50 (Influenza B virus [8]): >4
- selectivity ratio [1]: 29.7
- IC50 (Influenza B virus [2]): 2.26 µg/mL (≈ 5.17 µM)
- IC50 (Influenza A virus [3]): > 22.2 µg/mL
- IC50 (Influenza A virus [4]): > 22.2 µg/mL
- CC50 at 48 h [5]: 66.7 µg/mL (≈ 152 µM)

SMILES: C=C(C(=O)OCc1cn(Cc2ccccc2C)nn1)[C@@H]1CC[C@H](C)[C@@H]2CC(=O)C(C)=C2C1
- selectivity ratio [1]: 2.55
- IC50 (Influenza B virus [2]): 18.8 µg/mL (≈ 43.4 µM)
- IC50 (Influenza A virus [3]): > 22.2 µg/mL
- IC50 (Influenza A virus [4]): > 22.2 µg/mL
- CC50 at 48 h [5]: 46.2 µg/mL (≈ 107 µM)

SMILES: C=C(C(=O)OCc1cn(Cc2ccc(F)cc2)nn1)[C@@H]1CC[C@H](C)[C@@H]2CC(=O)C(C)=C2C1
- selectivity ratio [1]: 9.1
- IC50 (Influenza B virus [2]): 8.98 µg/mL (≈ 20.5 µM)
- IC50 (Influenza A virus [3]): > 22.2 µg/mL
- IC50 (Influenza A virus [4]): > 22.2 µg/mL
- CC50 at 48 h [5]: 66.7 µg/mL (≈ 152 µM)

SMILES: C=C(C(=O)OCc1cn(C2CCCCC2)nn1)[C@@H]1CC[C@H](C)[C@@H]2CC(=O)C(C)=C2C1
- selectivity ratio [1]: 6.5
- IC50 (Influenza B virus [2]): 18.5 µg/mL (≈ 45 µM)
- selectivity ratio [10]: ≥ 1.73
- IC50 (Influenza A virus [3]): ≥ 66.7 µg/mL
- selectivity ratio [6]: 1.98
- selectivity ratio [7]: 1.73
- IC50 (Influenza A virus [4]): 66.7 µg/mL (≈ 162 µM)
- CC50 at 48 h [5]: 115 µg/mL (≈ 281 µM)
